# Screening data as filed in PubChem.
# TRPC6 act = mouse TRPC6 channel activators, primary screen, cell-based, HEK293, membrane potential dye | Short transient receptor potential channel 6 (Mus musculus), Q61143 | HEK293-TRPC6 membrane potential dye fluorescence; active compounds read high | B-score at 10 µM | 0.13% of 310,000 active | AID 2550, 2010;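 active = B-score of the integrated fluorescence ratio above library mean plus 3 SD, and starting fluorescence ratio within library mean plus 5 SD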;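 note: higher score means more depolarization so channel activation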
# Target sequence (Q61143 whole entry, looked up): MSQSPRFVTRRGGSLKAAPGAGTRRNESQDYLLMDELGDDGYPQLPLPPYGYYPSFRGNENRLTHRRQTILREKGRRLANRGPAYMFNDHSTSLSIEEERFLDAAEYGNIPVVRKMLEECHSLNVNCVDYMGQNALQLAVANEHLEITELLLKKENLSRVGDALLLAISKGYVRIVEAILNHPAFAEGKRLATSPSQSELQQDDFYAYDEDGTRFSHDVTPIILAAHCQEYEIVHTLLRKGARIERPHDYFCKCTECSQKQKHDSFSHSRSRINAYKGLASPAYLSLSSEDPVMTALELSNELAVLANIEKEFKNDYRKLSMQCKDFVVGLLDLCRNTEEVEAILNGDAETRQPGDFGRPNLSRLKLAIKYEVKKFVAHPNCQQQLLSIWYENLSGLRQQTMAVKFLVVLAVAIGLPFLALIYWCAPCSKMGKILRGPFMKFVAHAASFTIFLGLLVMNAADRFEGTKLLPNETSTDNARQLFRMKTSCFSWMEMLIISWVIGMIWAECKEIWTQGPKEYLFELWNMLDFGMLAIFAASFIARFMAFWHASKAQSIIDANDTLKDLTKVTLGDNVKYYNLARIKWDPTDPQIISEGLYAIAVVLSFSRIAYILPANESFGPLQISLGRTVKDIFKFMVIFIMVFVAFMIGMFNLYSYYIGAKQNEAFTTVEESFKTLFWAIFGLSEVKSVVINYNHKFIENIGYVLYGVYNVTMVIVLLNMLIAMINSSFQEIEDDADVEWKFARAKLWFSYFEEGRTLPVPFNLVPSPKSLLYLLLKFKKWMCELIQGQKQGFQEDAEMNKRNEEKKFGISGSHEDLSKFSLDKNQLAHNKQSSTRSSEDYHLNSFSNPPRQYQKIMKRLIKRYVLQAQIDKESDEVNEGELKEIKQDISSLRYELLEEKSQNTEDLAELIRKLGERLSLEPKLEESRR
# TRPC6 inhibitor = mouse TRPC6 channel inhibitors, primary screen, cell-based, HEK293, membrane potential dye. Short transient receptor potential channel 6 (Mus musculus), Q61143. AID 2553, 2010. ACh-evoked depolarization; active compounds read low. 1.1% of 310,000 active. B-score at 10 µM;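 active = B-score under library mean minus 3 SD, initial fluorescence not abnormally high, positive integrated signal ratio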;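 note: B-score derived from integrated fluorescence ratio over the kinetic read; more negative B-score means stronger inhibition of depolarization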
# TRPC4 agonist = activators of mouse TRPC4 channel, primary screen, Fluo4 calcium, HEK293 TRPC4beta/mu-opioid cells | Fluo4 calcium fluorescence; active compounds read high | B-score at 10 µM | 0.49% of 310,000 active | AID 2237, 2010;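 active = B-score above 5 SD of library B-scores, and initial fluorescence ratio not above library mean plus 5 SD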;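 note: positive B-score marks a calcium rise read as TRPC4 activation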
#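 Test system: HEK293 cells stably co-expressing mouse TRPC4beta and mu-opioid receptor | Schedule: Fluo4 dye loading 45 min at room temperature, 110 s recording | Measured by: Kinetic Fluo4 calcium fluorescence, 5 s baseline at 1 Hz | Evaluation: B score of integrated ratio | Controls: Buffer (low) and maximal DAMGO (high)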
# TRPC4 block = inhibitors of mouse TRPC4 channel, primary screen, Fluo4 calcium, HEK293 TRPC4beta/mu-opioid cells | DAMGO-evoked Fluo4 calcium flux; active compounds read low | B-score at 10 µM | 0.39% of 300,000 active | AID 2247, 2010;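 active = B-score over 3 SD under the library average, no early fluorescence shift, positive overall ratio signal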
#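 Assay system: HEK293 cells with stable TRPC4beta plus mu-opioid receptor expression. Dosing: single dose. Measured by: Fluo4 Ca2+ flux fluorescence. Also added: DAMGO in two steps, submaximal then maximal. Read-out: B score from integrated Fluo4 fluorescence ratio.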
# TRPC4 PAM = positive allosteric modulators of TRPC4, primary screen, cell-based, mouse TRPC4beta, HEK293 mu-opioid, Fluo-4 calcium. B-score at 10 µM. DAMGO EC20, Fluo-4 Ca2+ flux; active compounds read high. 0.42% of 310,000 active;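 active = B-score of calcium response area above 5 SD of library B-scores, with initial fluorescence ratio within 5 SD of library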;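 note: B-score of integrated fluorescence ratio over time as area under calcium response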
# An asterisk follows results filed as active; i = inactive. Hits are enriched below; roughly 2.3% of the tested compounds scored in any of these assays.
SMILES,TRPC6 act,TRPC6 inhibitor,TRPC4 agonist,TRPC4 block,TRPC4 PAM
O=C(Cn1ccc2cc(S(=O)(=O)N3CCCCC3)ccc21)NCc1ccccc1F,i,i,i,i,i
COc1ccc(-c2nn(-c3ccccc3C)cc2CNCCc2cnc[nH]2)cc1F,i,i,i,i,i
COc1ccc(Nc2cc(C)nc3ccc(OC)cc23)cc1,i,i,i,-6*,i
Cc1c(C(=O)Nc2ccc(-c3nnc4n3CCCCC4)cc2)oc2ccc(Br)cc12,i,i,i,i,i
CC1(C)CC(=O)C(C=NCCN2CCN(C3CC(=O)N(c4cccc(Br)c4)C3=O)CC2)=C(O)C1 (stereo not drawn),i,i,i,i,29*
COc1ccc(CN(C)C(=O)c2ccc(NC(=O)CC3SC(N4CCCC4)=NC3=O)cc2)c(OC)c1 (stereo not drawn),i,i,i,-6*,41*
Cc1cc(Br)c(NC(=O)CN(C)CCOc2ccccc2)c(Br)c1,i,i,i,-6*,i
O=C(CCl)NC(=O)NC12CC3CC(CC(C3)C1)C2,i,i,i,-6*,i
CCOc1ccc2[nH]c3c(N4CCN(c5ccccn5)CC4)ncnc3c2c1,i,i,i,-6*,i
CN(C)CCCN(C(=O)c1cc2ccccc2oc1=O)c1nc2ccc(F)cc2s1,i,i,i,i,i
O=C1C(Cl)=C(Nc2ccccc2)C(=O)c2ccccc21,i,i,i,i,i
CC(C)CCNC(=O)CCC(=O)NNc1nc2ccccc2c2nc(-c3ccccc3)nn12,i,i,i,i,23*
CCN1CCN(c2ncc(C(=O)Nc3cc(Cl)ccc3OC)c3ccccc23)CC1,i,i,i,i,12*
COc1ccc(CSC(=N)N)cc1[N+](=O)[O-],i,i,53*,i,i
CCOC(=O)C1=NNC(C(=O)c2ccc(Cl)cc2)C1c1ccc(OC)cc1 (stereo not drawn),i,i,i,i,15*
Cc1csc(NC(=O)c2ccc(Cl)nc2)n1,i,i,i,i,i
CC(=O)N1N=C(c2ccc(Br)cc2)OC1(C)CC(=O)Nc1ccccc1 (stereo not drawn),i,i,i,i,15*
COc1ccc(/C(N)=N/OC(=O)c2ccco2)cc1OC,i,i,i,i,i
O=C(c1ccc(Cl)nc1)N1CCN(S(=O)(=O)c2ccc(Cl)cc2)CC1,i,i,i,i,i
CCCc1cc(-c2n[nH]c(=S)n2CC(C)C)cs1,i,i,i,i,13*
C=CCN(C(=O)CCC(=O)Nc1cc(C)on1)C(C(=O)NC(C)(C)C)c1ccc(OC)cc1 (stereo not drawn),i,i,i,i,i
CN[C@@H]1CC[C@H](c2ccc(Cl)c(Cl)c2)c2ccccc21,i,i,i,i,14*
O=C(CCCSc1ccccc1)Nc1cccc(CO)c1,i,i,i,i,i
C=CCNc1nc(N2CCCC2)nc2ccccc12,i,i,i,-7*,i
O=C(/C=C/c1ccc(S(=O)(=O)N2CCOCC2)cc1)NC(=S)Nc1ccc(N2CCOCC2)cc1,i,i,i,i,12*
SMILES,TRPC6 act,TRPC6 inhibitor,TRPC4 agonist,TRPC4 block,TRPC4 PAM
CC1CC(C)CN(C(=O)c2cc(S(=O)(=O)N3CCCCC3)ccc2Cl)C1 (stereo not drawn),i,i,i,i,i
O=C(C[n+]1ccccc1)c1ccc(-c2ccccc2)cc1,i,i,i,i,i
CN1C(=O)CSC1=NC12CC3CC(CC(C3)C1)C2,i,i,i,-6*,i
COC(=O)c1cccc(NC(=S)Nc2cccc(Cl)c2Cl)c1,i,i,i,-6*,i
CCCCCCCNC(=O)COc1ccc2c(c1)C(=O)CC(C)(C)O2,i,i,i,-5*,i
Cc1cc(C)c2c(=O)n(CC(=O)NCCCN3CCOCC3)sc2n1,i,i,i,i,i
Cc1cc2ccccc2c(=O)n1CC(=O)NCCC1=CCCCC1,i,i,i,i,i
O=C(CCC1CCCCC1)NCCN1C2=NC[C@H](Cc3ccccc3)N2C[C@H]1Cc1ccc(O)cc1,i,i,i,i,i
CCCC(C(=O)NCCC(C)C)N(Cc1ccccc1)C(=O)c1snc(C(N)=O)c1N (stereo not drawn),i,i,i,i,i
COc1ccc(CNCc2cccc(C)c2)cc1,i,i,i,i,i
CCOC(=O)C1(Cc2ccccc2)CCN(Cc2ccc(C)s2)CC1,i,i,i,-8*,i
Cc1cc(OCCN2CCCCC2)nc2ccccc12,i,i,i,i,17*
COc1ccccc1NC(=O)C1CCCN1C(=O)NC1CCCCC1 (stereo not drawn),i,i,i,i,i
CN(Cc1ccccc1)C(=O)C1CCCN(Cc2cccc(Cl)c2)C1 (stereo not drawn),i,i,i,-8*,i
CC(=O)Nc1ccc(S(=O)(=O)NC2CC(=O)N(c3ccc(C)c(C)c3)C2)cc1 (stereo not drawn),i,i,i,i,i
Cc1ccc(NS(=O)(=O)c2ccc(C(=O)N3CC(C)OC(C)C3)cc2)cc1 (stereo not drawn),i,i,53*,i,i
CNC(=S)N1N=C(c2ccc(C)cc2)CC1c1ccc(OC)c(OC)c1 (stereo not drawn),i,i,i,i,i
CCOc1ccccc1OCCCCCc1c(C)n[nH]c1C,i,i,i,i,i
CCOC(=O)c1[nH]ncc1CN1CCC(Cc2ccccc2)(C(=O)OCC)CC1,i,i,i,i,i
CC(C)(C)C(=O)Cn1c(=N)n(Cc2ccccc2)c2ccccc21,i,i,i,i,i
